pIC50: −log10 of the molar value.
Tests used:
Leishmania major [1] = assay: Antileishmanial activity against promastigote stage of Leishmania major Friedlin clone V1 assessed as parasite survival after 72 hrs by luciferase reporter gene assay; type: functional; conditions: Friedlin clone V1, 72 h, read-out: LD50 (the source's name)
Summary of the method: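 Luciferase-expressing L. major Friedlin clone V1 promastigotes exposed to compound for 72 h; Amphotericin B served as positive control. Lethality is expressed as LD50.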

[2] = Cytotoxicity against mouse intraperitoneal macrophages after 48 hrs by Alamar Blue assay; type: cell-based; conditions: Peritoneal macrophage cell
Leishmania major [3] = assay: Antileishmanial activity against amastigote stage of Leishmania major in starch-activated mouse intraperitoneal macrophages assessed as inhibition of intracellular parasite proliferation at 5 uM after 48 hrs by annexin-V 488/DAPI staining-based microplate confocal microscopic analysis relative to control; type: functional
Summary of the method: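 Macrophages infected 24 h after plating with L. major metacyclic promastigotes at 10 parasites per cell, then treated 48 h at 5 µM. Fixed, stained with annexin-V 488 and DAPI; infected cells (5 or more amastigotes per macrophage) and amastigotes counted by high-content confocal imaging. Negative control 1% DMSO; positive control amphotericin B 25 µM.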

Leishmania major [4] = assay: Antileishmanial activity against promastigote stage of Leishmania major assessed as induction of intracellular reactive oxygen species generation at 3 uM preincubated for 24 hrs followed by H2DCFDA probe addition measured after 20 mins by fluorescence microplate reader analysis relative to vehicle-treated control; type: functional
Summary of the method: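 L. major promastigotes exposed 24 h (3 µM for the single-concentration read). H2DCFDA then added and incubated a further 20 min at 37 °C; fluorescence read on a microplate reader and expressed relative to 1% DMSO vehicle. Medium-only also served as negative control; hydrogen peroxide 100 µM as positive control.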

U2OS = assay: Cytotoxicity against human U2OS cells after 96 hrs by Alamar Blue assay; type: cell-based
RAW264.7 = assay: Cytotoxicity against mouse Raw264.7 cells after 96 hrs by Alamar Blue assay; type: cell-based; conditions: RAW264.7, 96 h
LLC-MK2 = assay: Cytotoxicity against monkey LLC-MK2 cells after 96 hrs by Alamar Blue assay; type: cell-based; conditions: Macaca mulatta, LLC-MK2, 96 h

SMILES	LC50 (Leishmania major [1]) [µM]	other results
O=C(O)c1ccc(NC2CCCCC2)c(NCc2ccccc2)c1	> 10	–
CCOC(=O)c1ccc(NC2CCCCC2)c(NCc2cccc(F)c2)c1	> 10	–
CCOC(=O)c1ccc(NC23CC4CC(CC(C4)C2)C3)c(NCc2ccccc2)c1	> 10	–
CCOC(=O)c1ccc(NC2CCCCC2)c(N(Cc2ccccc2)Cc2ccccc2)c1	> 10	–
CCOC(=O)c1ccc(NC2CCCCC2)c(NCc2cccc(OC)c2)c1	4.98	–
CCOC(=O)c1ccc(NC2CCC(C(C)(C)C)CC2)c(NCc2ccccc2)c1 (stereo not drawn)	> 10	–
CCOC(=O)c1ccc(NC2CCCCC2)c(NCc2ccc(OC)cc2)c1	> 10	–
CCOC(=O)c1ccc(NC2CCCCC2)c([N+](=O)[O-])c1	> 10	–
CCOC(=O)c1ccc(NC2CCCCC2)c(NC(=O)OC)c1	> 10	–
CCCCCCCCCCOC(=O)c1cc(N)c(NC2CCCCC2)cc1F	> 10	–
CCOC(=O)c1ccc(NC2CCC(C(C)(C)C)CC2)c(NCc2ccncn2)c1 (stereo not drawn)	4.92	–
CCOC(=O)c1ccc(NC2CCCCC2)c(NCc2ccc(F)c(C#N)c2)c1	> 10	–
CCOC(=O)c1cc(NCc2ccncn2)c(NC2CCCCC2)cc1F	9.49	–
CCOC(=O)c1ccc(NC2CCCCC2)c(NCc2cc(F)cc(Br)c2)c1	> 10	–
CCOC(=O)c1ccc(NC2CCOCC2)c(N)c1	> 10	–
CCOC(=O)c1ccc(NC2CCCCC2)c(NCc2ccc(C#N)cc2)c1	> 10	–
CCOC(=O)c1ccc(NC2CCCCC2)c(NCc2ccccc2)c1	3.34	pIC50 [2]: < 4.10; inhibition at 5 µM (Leishmania major [3]): 80%; fold change (FC) (Leishmania major [4]): 1.75; pIC50 (U2OS): < 4.10; pIC50 (RAW264.7): < 4.10
CCOC(=O)c1ccc(NC2CCCCC2)c(NCc2ccccc2[N+](=O)[O-])c1	> 10	–
CCOC(=O)c1ccc(NC23CC4CC(CC(C4)C2)C3)c(NCc2ccncn2)c1	> 10	–
CCOC(=O)c1ccc(NC2CCCCC2)c(NCc2ccc([N+](=O)[O-])cc2)c1	> 10	–
CCOC(=O)c1ccc(N[C@H]2CC[C@H](N)CC2)c(N)c1	> 10	–
CCOC(=O)c1ccc(NC2CCCCC2)c(NCc2ccc(C(=O)OC)cc2)c1	> 10	–
CCOC(=O)c1cc(N)c(NC2CCCCC2)cc1F	> 10	–
Nc1cc(C(=O)OCCN2CCOCC2)ccc1NC1CCCCC1	> 10	–
CCOC(=O)c1ccc(NC2CCCCC2)c(N)c1	28.8	pIC50 (LLC-MK2): < 3.62
CCOC(=O)c1ccc(NC2CCCCC2)c(NCc2cccc(Cl)c2)c1	> 10	–
CCOC(=O)c1cnc(NC2CCCCC2)c(N)c1	> 10	–
